Where only a bound is given, the exact number is not on record here.

The conditions of data set [1]: IV doses 30–60 mg/kg, within 5 min, Male CD1 mice; cited from earlier work.
Data set [2] can be described thus: Plasma pharmacokinetics in mice. It counts as in vivo. The settings on record: BALB/c mouse, IV. Put shortly: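 Balb/c mice received a single IV or oral-gavage dose, with low-dose isoflurane restraint for gavage. Each mouse gave one time point: 3 mice per point, 10 time points. Blood was taken by cardiac puncture under deep isoflurane anaesthesia, and plasma was assayed for parent compound by validated LC-MS/MS.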

The nature of data set [3]: Plasma stability, mouse plasma.

With [D-Pen^2,D-Pen^5]-enkephalin [DPDPE], the “in vivo antinociceptive activity (hotplate)” value in data set [1] is listed as “demonstrated in vivo antinociceptive activity”.
With `CC(C)C[C@H](NC(=O)[C@H](Cc1ccccc1)NC(=O)CNC(=O)CNC(=O)[C@@H](N)Cc1ccc(O)cc1)C(=O)O` [Compound 1, Leu-enkephalin], the “time until completely consumed in plasma” value in data set [2] is not above 5 min. In addition, the microsomal degradation result in the data set “Microsomal stability” (in the absence of NADPH) was “slowly degraded”. Moreover, in the data set “Microsomal stability” (mouse, rat and human NADPH-charged microsomes, 2 h, 0.50 μM), the material metabolized is 38–50%. This molecule also yielded a fraction remaining at 4 h, 50 μM in data set [3] of more than 90%.

The fraction remaining is what is left of the initial amount, in per cent. Read a high fraction remaining as less turnover.

Source of the values: paper PMC6051889 (ACS chemical neuroscience, 2018).
